Assay results from ChEMBL document CHEMBL3421533, “The Discovery of Orally Bioavailable Tyrosine Threonine Kinase (TTK) Inhibitors: 3-(4-(heterocyclyl)phenyl)-1H-indazole-5-carboxamides as Anticancer Agents” (J Med Chem, 2015).

How the values were obtained:
[1] = system: MDA-MB-468; assay: Cytotoxicity against human MDA-MB-468 cells after 5 days by sulforhodamine B assay; format: functional
How it was run: (§1)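 Cancer lines were seeded at 800–6000 cells per well according to growth rate, 24 h before compound overlay. After culture, cells were fixed in situ and stained with sulforhodamine B. GI50 values were derived by curve fitting.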

[2] = Cytotoxicity against human OVCAR3 cells after 5 days by sulforhodamine B assay; format: functional, OVCAR-3
[3] = molecular target: Aurora kinase B/Inner centromere protein (Homo sapiens, UniProt Q96GD4); assay: Inhibition of AURKB/INCENP (unknown origin) preincubated for 15 mins prior to ATP addition by FRET-based homogenous assay; format: protein-complex assay
Sequence of Aurora kinase B/Inner centromere protein (Q96GD4 whole entry): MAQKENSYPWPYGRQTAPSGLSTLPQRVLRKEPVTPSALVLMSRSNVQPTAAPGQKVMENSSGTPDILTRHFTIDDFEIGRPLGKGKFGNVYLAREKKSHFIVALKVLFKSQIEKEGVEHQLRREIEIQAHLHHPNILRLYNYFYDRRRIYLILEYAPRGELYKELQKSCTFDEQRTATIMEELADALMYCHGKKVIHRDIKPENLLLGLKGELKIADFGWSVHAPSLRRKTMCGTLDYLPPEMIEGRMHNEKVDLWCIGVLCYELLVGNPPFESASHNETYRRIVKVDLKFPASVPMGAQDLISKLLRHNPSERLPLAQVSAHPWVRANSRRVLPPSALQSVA
Sequence of Aurora kinase B/Inner centromere protein (Q9NQS7 whole entry, further chain): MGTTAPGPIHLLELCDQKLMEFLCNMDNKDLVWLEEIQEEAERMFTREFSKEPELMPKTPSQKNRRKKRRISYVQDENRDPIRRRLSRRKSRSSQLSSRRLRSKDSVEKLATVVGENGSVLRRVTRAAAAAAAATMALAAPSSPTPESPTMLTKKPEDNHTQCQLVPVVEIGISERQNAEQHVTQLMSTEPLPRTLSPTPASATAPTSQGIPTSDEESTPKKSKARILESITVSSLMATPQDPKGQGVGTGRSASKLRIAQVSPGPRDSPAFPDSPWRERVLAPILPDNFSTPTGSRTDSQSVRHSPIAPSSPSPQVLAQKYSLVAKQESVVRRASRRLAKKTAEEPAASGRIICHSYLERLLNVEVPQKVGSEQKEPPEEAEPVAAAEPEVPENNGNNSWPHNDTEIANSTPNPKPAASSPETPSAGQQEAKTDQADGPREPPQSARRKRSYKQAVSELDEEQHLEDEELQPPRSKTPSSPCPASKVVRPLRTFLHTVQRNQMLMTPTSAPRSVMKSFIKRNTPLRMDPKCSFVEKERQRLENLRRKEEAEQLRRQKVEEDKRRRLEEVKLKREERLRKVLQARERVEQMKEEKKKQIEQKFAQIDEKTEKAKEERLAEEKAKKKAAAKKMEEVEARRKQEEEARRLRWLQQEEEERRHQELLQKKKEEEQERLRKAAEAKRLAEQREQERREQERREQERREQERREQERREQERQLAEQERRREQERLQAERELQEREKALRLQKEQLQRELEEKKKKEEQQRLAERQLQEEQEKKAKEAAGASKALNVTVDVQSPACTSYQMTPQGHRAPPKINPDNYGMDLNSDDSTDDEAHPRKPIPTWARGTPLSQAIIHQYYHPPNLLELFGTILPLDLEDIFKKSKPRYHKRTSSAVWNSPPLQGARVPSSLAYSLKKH
How it was run: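 The enzyme was AURKB/INCENP in a FRET-based homogeneous assay run to kit specifications, with ATP at 128 μM. […] Each IC50 came from a single determination, reported with its standard fitting error.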

[4] = Half life in mouse liver microsomes at 1 uM by LC-MS analysis; format: ADME; conditions: liver microsomes
[5] = molecular target: T1, Dual specificity protein kinase TTK (Homo sapiens, UniProt P33981); assay: Inhibition of amino terminal GST-fused full length human TTK using His6-SUMO-TTK-N as substrate preincubated for 15 mins prior to ATP addition by indirect ELISA detection system
T1 sequence (P33981 whole entry): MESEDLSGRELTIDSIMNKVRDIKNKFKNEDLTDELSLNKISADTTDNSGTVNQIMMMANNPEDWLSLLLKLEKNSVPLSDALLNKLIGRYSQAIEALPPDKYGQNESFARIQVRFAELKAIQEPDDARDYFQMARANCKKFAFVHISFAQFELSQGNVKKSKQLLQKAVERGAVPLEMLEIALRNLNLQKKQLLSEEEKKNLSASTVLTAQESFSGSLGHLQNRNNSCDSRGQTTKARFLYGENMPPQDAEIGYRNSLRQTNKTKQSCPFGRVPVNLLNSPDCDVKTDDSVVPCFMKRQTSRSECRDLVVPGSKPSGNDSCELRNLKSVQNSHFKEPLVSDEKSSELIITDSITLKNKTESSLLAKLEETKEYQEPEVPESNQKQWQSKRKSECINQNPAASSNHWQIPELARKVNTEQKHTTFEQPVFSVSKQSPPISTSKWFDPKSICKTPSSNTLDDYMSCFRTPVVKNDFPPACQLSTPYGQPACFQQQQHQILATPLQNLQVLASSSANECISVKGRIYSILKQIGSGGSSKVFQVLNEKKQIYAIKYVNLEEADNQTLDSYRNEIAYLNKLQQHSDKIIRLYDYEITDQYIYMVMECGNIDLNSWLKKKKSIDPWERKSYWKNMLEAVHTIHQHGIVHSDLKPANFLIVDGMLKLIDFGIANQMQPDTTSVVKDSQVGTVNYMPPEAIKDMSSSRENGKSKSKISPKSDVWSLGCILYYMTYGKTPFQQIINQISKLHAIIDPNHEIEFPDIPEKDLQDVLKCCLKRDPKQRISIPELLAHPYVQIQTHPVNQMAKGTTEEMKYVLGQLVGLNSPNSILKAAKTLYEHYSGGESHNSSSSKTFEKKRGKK

[6] = Cytotoxicity against human HCT116 cells after 5 days by sulforhodamine B assay; format: functional, HCT-116; how it was run: as §1
[7] = species: Homo sapiens; assay: Selectivity ratio of IC50 for AURKB/INCENP (unknown origin) to IC50 for amino terminal GST-fused full length human TTK
[8] = molecular target: Cytochrome P450 3A4 (Homo sapiens, UniProt P08684); assay: Inhibition of human CYP3A4 using BFC as substrate preincubated for 10 mins followed by enzyme/substrate addition measured after 30 mins by fluorescence assay; format: ADME
Sequence of Cytochrome P450 3A4 (P08684 whole entry): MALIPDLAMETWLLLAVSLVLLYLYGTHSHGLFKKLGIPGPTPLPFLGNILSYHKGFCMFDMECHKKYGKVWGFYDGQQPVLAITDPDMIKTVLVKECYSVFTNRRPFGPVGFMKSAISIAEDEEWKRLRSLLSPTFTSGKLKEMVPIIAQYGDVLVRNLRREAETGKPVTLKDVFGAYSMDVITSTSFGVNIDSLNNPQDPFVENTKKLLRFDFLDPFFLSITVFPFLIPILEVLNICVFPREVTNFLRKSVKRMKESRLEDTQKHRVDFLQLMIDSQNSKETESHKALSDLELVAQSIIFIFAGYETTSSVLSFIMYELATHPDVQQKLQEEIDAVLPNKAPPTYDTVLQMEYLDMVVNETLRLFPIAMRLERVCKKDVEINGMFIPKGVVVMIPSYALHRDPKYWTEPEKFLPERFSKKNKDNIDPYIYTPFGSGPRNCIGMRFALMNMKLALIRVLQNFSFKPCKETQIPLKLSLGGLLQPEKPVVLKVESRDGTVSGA

[9] = Half life in rat liver microsomes at 1 uM by LC-MS analysis; format: ADME; conditions: liver microsomes
[10] = AUCinfinity in athymic CD1 nude mouse at 10 mg/kg, po by LC-MS/MS analysis; format: ADME, organism-based, Plasma; set-up: time infinity, dose 10 mg/kg, route oral; conditions: athymic CD1 nude, plasma
[11] = Cmax in athymic CD1 nude mouse at 10 mg/kg, po by LC-MS/MS analysis; format: ADME, organism-based; set-up: dose 10 mg/kg, route oral; conditions: athymic CD1 nude, in vivo
[12] = Homo sapiens, MDA-MB-468, 120 h

SMILES | GI50 [1, 12] [nM] | GI50 ([2]; Homo sapiens, OVCAR-3, 120 h) [nM] | IC50 [3] [nM] | half-life at 1 µM [4] [min] | IC50 [5] [nM] | GI50 ([6]; Homo sapiens, HCT-116, 120 h) [nM] | IC50 [8] [nM] | further results
O=C(N[C@@H](c1ncccn1)C1CCCC1)c1ccc2[nH]nc(-c3ccc(N4[C@H]5CC[C@H]4CC(O)C5)cc3)c2c1 (stereo not given in full) | 150 | 160 | 850 | > 60 | 3.9 | 20 | – | –
O=C(N[C@H](c1ccccn1)C1CCCC1)c1ccc2[nH]nc(-c3ccc(N4[C@H]5CC[C@H]4CC(O)C5)cc3)c2c1 (stereo in doubt; 88) | – | – | – | – | – | – | – | Ratio IC50 [7]: > 100
CN1[C@@H]2CC[C@H]1C[C@@H](Oc1ccc(-c3n[nH]c4ccc(C(=O)NC(c5ccccc5)C5CC5)cc34)cc1)C2 (mixture of isomers) | 130 | – | 93 | – | 2.8 | 30 | 2400 | –
O=C(N[C@H](c1ccccn1)C1CCCC1)c1ccc2[nH]nc(-c3ccc(N4[C@H]5CC[C@H]4CC(O)C5)cc3)c2c1 (stereo in doubt; 76) | – | – | – | – | – | – | – | Ratio IC50 [7]: > 100
O=C(N[C@@H](c1ccccn1)C1CCCC1)c1ccc2[nH]nc(-c3ccc(N4[C@H]5CC[C@H]4CC(O)C5)cc3)c2c1 (stereo not given in full) | 30 | 90 | 1800 | > 60 | 4.1 | 15 | 230 | Ratio IC50 [7]: > 100; half-life at 1 µM [9]: 22 min
O=C(NCC1(N2CCOCC2)CCCCC1)c1ccc2[nH]nc(-c3ccc(N4C5CCC4COC5)cc3)c2c1 | 25 | 17 | 800 | 2.7 | 1.1 | 1 | – | half-life at 1 µM [9]: 9.6 min
CC(C)[C@H](NC(=O)c1ccc2[nH]nc(-c3ccc(N4C5CCC4COC5)cc3)c2c1)c1ccccc1Cl | – | – | 1900 | – | – | – | 60 | –
CC[C@@H](NC(=O)c1ccc2[nH]nc(-c3ccc(OC4CCN(C)CC4)cc3)c2c1)c1ccccc1Cl | – | – | 38 | – | – | – | – | –
CC(C)C[C@H](NC(=O)c1ccc2[nH]nc(-c3ccc(N4[C@H]5CC[C@H]4CC(O)C5)cc3)c2c1)c1ccccn1 (stereo not given in full) | 17 | 140 | 1500 | > 60 | 1.7 | 2 | – | half-life at 1 µM [9]: 48 min
O=C(N[C@@H](c1ccccc1F)C1CC1)c1ccc2[nH]nc(-c3ccc(N4C5CCC4COC5)cc3)c2c1 | – | – | 980 | – | – | – | 240 | –
O=C(N[C@@H](c1ccccn1)C1CC1)c1ccc2[nH]nc(-c3ccc(N4[C@H]5CC[C@H]4CC(O)C5)cc3)c2c1 (stereo in doubt; 87) | – | – | 1700 | – | 2.7 | – | 1400 | GI50 [1]: 210 nM; GI50 [2]: 310 nM; GI50 [6]: 48 nM
O=CN1CCC(Oc2ccc(-c3n[nH]c4ccc(C(=O)NC(c5ccccc5)C5CC5)cc34)cc2)CC1 (racemic) | 360 | – | – | – | 16 | 130 | 1500 | –
CC(C)C[C@H](NC(=O)c1ccc2[nH]nc(-c3ccc(N4[C@H]5CCC[C@H]4CC(O)C5)cc3)c2c1)c1ccccn1 (stereo not given in full) | 450 | 730 | 980 | – | 14 | 150 | – | Ratio IC50 [7]: > 100
NS(=O)(=O)c1cccc(-c2n[nH]c3ccc(C(=O)NC(c4ccccc4)C4CC4)cc23)c1 (stereo not given) | – | – | 5000 | – | – | – | – | –
O=C(N[C@H](c1ccccn1)C1CC1)c1ccc2[nH]nc(-c3ccc(N4[C@H]5CC[C@H]4CC(O)C5)cc3)c2c1 (stereo in doubt; 74) | – | – | 530 | > 60 | 1.2 | 18 | 2100 | GI50 [1]: 16 nM; GI50 [2]: 20 nM; AUC(0-inf) [10]: 1600 ng·h/mL; half-life at 1 µM [9]: > 60 min; Cmax [11]: 1600 ng/mL
CN1CCC(Oc2ccc(-c3n[nH]c4ccc(C(=O)NC(c5ccccc5)C5CC5)cc34)cc2)CC1 (racemic) | – | – | 57 | – | – | – | – | –
O=C(N[C@H](c1ccccc1)C1CC1)c1ccc2[nH]nc(-c3ccc(N4[C@H]5CC[C@H]4CC(O)C5)cc3)c2c1 (stereo not given in full) | 70 | 120 | 1100 | 47 | 2.8 | 22 | – | AUC(0-inf) [10]: 670 ng·h/mL; Ratio IC50 [7]: > 100; half-life at 1 µM [9]: 35 min; Cmax [11]: 480 ng/mL

SMILES | GI50 [1, 12] [nM] | GI50 ([2]; Homo sapiens, OVCAR-3, 120 h) [nM] | IC50 [3] [nM] | half-life at 1 µM [4] [min] | IC50 [5] [nM] | GI50 ([6]; Homo sapiens, HCT-116, 120 h) [nM] | IC50 [8] [nM] | further results
O=C(N[C@H](c1ccccc1F)C1CC1)c1ccc2[nH]nc(-c3ccc(N4C5CCC4COC5)cc3)c2c1 | – | – | 470 | – | – | – | – | –
CC(C)C[C@H](NC(=O)c1ccc2[nH]nc(-c3ccc(N4[C@H]5COC[C@H]4CC(O)C5)cc3)c2c1)c1ccccn1 (mixture of isomers) | – | – | 230 | – | – | – | – | –
CC(C)[C@H](NC(=O)c1ccc2[nH]nc(-c3ccc(N4[C@H]5CC[C@H]4CC(O)C5)cc3)c2c1)c1ccccc1Cl (stereo not given in full) | 21 | 7 | > 6300 | 34 | 6 | 9 | – | AUC(0-inf) [10]: 620 ng·h/mL; Ratio IC50 [7]: > 100; half-life at 1 µM [9]: > 60 min; Cmax [11]: 330 ng/mL
CN1CCC(Oc2ccc(-c3n[nH]c4ccc(C(=O)NC(c5ccccn5)C5CCCC5)cc34)cc2)CC1 (racemic) | – | – | 180 | – | – | – | – | –
O=C(NCC1(N2CCOCC2)CCCCC1)c1ccc2[nH]nc(-c3ccc(N4CC5CCC(C4)O5)cc3)c2c1 | 650 | 690 | – | – | 18 | 150 | – | –
CN1CCC(Oc2ccc(-c3n[nH]c4ccc(NC(=O)C(c5ccccn5)C5CCCC5)cc34)cc2)CC1 (racemic) | – | – | 71 | – | – | – | – | –
O=C(N[C@@H](c1ccccn1)C1CCCC1)c1ccc2[nH]nc(-c3ccc(N4C5CCC4COC5)cc3)c2c1 | – | – | 1400 | – | – | – | 360 | –
O=CN1CCC(Oc2ccc(-c3n[nH]c4ccc(C(=O)NC(c5ccccn5)C5CC5)cc34)cc2)CC1 (racemic) | 260 | – | 95 | – | 9.4 | 35 | 1500 | –
O=C(N[C@H](c1ccccn1)C1CC1)c1ccc2[nH]nc(-c3ccc(N4C5CCC4COC5)cc3)c2c1 | 15 | 18 | 360 | > 60 | 1.4 | 2 | – | half-life at 1 µM [9]: > 60 min
CN1[C@@H]2CC[C@H]1C[C@H](Oc1ccc(-c3n[nH]c4ccc(C(=O)NC(c5ccccc5)C5CC5)cc34)cc1)C2 (mixture of isomers) | 160 | – | – | – | 7.3 | 33 | – | –
O=C(N[C@@H](c1ccccn1)C1CCCC1)c1ccc2[nH]nc(-c3ccc(N4[C@H]5COC[C@H]4CC(O)C5)cc3)c2c1 (stereo not given in full) | 140 | 160 | 740 | 60 | 2.2 | 15 | 330 | Ratio IC50 [7]: > 100; half-life at 1 µM [9]: 33 min
O=C(NC(c1ccccc1)C1CC1)c1ccc2[nH]nc(-c3cccc(N4CCOCC4)c3)c2c1 (racemic) | 7800 | – | – | – | 340 | 5600 | – | –
CC(C)C[C@@H](NC(=O)c1ccc2[nH]nc(-c3ccc(N4[C@H]5CC[C@H]4CC(O)C5)cc3)c2c1)c1ccccn1 (stereo not given in full) | 26 | 82 | 1600 | > 60 | 2.7 | 5 | – | half-life at 1 µM [9]: 25 min
CN1CCN(c2ccc(-c3n[nH]c4ccc(NC(=O)C(c5ccsc5)N5CCCC5)cc34)cc2S(C)(=O)=O)CC1 (racemic) | 900 | – | – | – | 18 | 280 | – | –
O=C(N[C@H](c1ccccn1)C1CCCC1)c1ccc2[nH]nc(-c3ccc(N4C5CCCC4COC5)cc3)c2c1 | 180 | 200 | 2800 | 50 | 8.3 | 25 | – | –
O=C(NCC1(N2CCOCC2)CCCCC1)c1ccc2[nH]nc(-c3ccc(N4CCC(O)CC4)cc3)c2c1 | 210 | – | – | – | 230 | 48 | – | –
